Assays:
[1] = target: T1, Protein deacetylase HDAC6 (Homo sapiens, UniProt Q9UBN7); assay: Inhibition of recombinant His-tagged HDAC6 (unknown origin) using Fluor-de-Lys SIRT1 as substrate incubated for 3 hrs prior to substrate addition measured after 60 mins by fluorescence plate reader analysis
T1 sequence (Q9UBN7 whole entry): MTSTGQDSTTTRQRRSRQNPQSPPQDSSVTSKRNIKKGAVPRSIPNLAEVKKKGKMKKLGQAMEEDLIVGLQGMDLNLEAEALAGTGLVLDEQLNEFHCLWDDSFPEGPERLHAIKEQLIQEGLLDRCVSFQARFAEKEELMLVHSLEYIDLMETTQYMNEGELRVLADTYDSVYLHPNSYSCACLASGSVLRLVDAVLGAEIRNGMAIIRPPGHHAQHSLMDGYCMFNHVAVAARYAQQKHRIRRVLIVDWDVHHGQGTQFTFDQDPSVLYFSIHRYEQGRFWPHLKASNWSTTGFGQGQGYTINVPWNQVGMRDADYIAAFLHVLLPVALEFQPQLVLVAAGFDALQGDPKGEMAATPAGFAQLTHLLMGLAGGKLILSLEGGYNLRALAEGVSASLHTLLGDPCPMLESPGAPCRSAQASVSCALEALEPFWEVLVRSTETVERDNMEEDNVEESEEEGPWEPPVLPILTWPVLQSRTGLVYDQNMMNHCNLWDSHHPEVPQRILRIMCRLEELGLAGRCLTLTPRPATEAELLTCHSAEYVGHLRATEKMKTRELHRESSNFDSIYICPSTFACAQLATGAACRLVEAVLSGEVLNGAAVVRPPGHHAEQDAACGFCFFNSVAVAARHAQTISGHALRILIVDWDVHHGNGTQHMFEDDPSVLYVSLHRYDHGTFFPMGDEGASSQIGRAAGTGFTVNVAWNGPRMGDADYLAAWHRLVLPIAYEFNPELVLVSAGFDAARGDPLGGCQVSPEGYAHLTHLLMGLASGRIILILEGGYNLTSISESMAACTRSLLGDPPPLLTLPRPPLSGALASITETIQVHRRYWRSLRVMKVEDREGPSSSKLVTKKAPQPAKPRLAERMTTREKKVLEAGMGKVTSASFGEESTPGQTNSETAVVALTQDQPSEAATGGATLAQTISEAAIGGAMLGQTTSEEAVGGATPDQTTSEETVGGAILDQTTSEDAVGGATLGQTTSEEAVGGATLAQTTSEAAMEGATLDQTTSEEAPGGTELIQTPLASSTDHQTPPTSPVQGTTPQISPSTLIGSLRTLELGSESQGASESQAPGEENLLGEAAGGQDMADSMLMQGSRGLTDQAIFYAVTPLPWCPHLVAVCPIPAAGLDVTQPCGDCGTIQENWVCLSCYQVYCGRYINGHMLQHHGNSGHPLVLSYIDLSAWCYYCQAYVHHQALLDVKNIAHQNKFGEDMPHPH

Jurkat = assay: Cell cycle arrest in human Jurkat cells assessed as accumulation at sub-G1 phase at 10 uM after 24 hrs by FITC/propidium iodide staining-based FACS flow cytometric analysis (reference value: 2%); assay type: functional
Procedure, shortened: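 HeLa and Jurkat human cells were cultured for 24 h with compound at two concentrations. The control was an equal volume of the DMSO diluent. Cellular DNA and protein content were then measured by flow cytometry, and the percentage of cells in sub-G1, G0/G1, S and G2/M was read out.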

Q: Which IC50 [1] does the source give for `Nc1ccccc1NC(=O)c1ccc(CNC2=N[C@@H](c3ccccc3)CS2)cc1` here?
A: Its IC50 is > 20 µM.

Q: What about the Activity (Jurkat) of the same molecule?
A: The Activity was 19.5%.
